{"source": "ChEMBL document CHEMBL1143422", "about": "“In vitro selection and characterization of human immunodeficiency virus type 2 with decreased susceptibility to lopinavir” (Antimicrob Agents Chemother, 2007)", "note": "pEC50: −log10 of the molar value."}
{"tested_on": "Human immunodeficiency virus 2", "assay": "Antiviral activity against HIV2 MS infected in human MT4 cells assessed as reduction in virus-induced cytopathic effect after 5 days by MTT assay", "assay_type": "functional, organism-based", "details": "Human immunodeficiency virus 2, MT4, 120 h", "method_in_brief": "(§1)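 MT4 cells were infected 1 h with 50–100 pg RNA virus, washed twice, and exposed in triplicate to half-log PI dilutions (DMSO 1% final) for 5 days at 37°C. Cell viability was read by MTT: 4 h, SDS/HCl lysis overnight, OD at 570/650 nm. Cytopathic-effect reduction was scaled between infected and uninfected controls. EC50 by nonlinear regression, mean of three experiments.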"}
{"smiles": "CC(C)(C)NC(=O)[C@@H]1C[C@@H]2CCCC[C@@H]2CN1C[C@@H](O)[C@H](Cc1ccccc1)NC(=O)[C@H](CC(N)=O)NC(=O)c1ccc2ccccc2n1", "note": "[SAQUINAVIR]", "pEC50": 8.30}
{"tested_on": "Human immunodeficiency virus 2", "assay": "Antiviral activity against HIV2 CBL-23 infected in human PBMC assessed as inhibition of virus production after 5 days by Lenti-RT activity assay", "assay_type": "functional, organism-based", "details": "Human immunodeficiency virus 2, CBL-23, 120 h", "method_in_brief": "(§2)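 PBMCs were stimulated with PHA (5 μg/ml) for 3 days, then kept in 20% FBS medium with IL-2 (50 U/ml). Cells were infected 1 h with 50–100 pg RNA virus, washed twice, and given half-log PI dilutions (DMSO 1% final) in triplicate. After 5 days at 37°C, supernatant RT was read versus infected control. EC50 by nonlinear regression, mean of three experiments.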"}
{"smiles": "CC(C)CN(C[C@@H](O)[C@H](Cc1ccccc1)NC(=O)O[C@H]1CO[C@H]2OCC[C@H]21)S(=O)(=O)c1ccc(N)cc1", "note": "[DARUNAVIR]", "pEC50": 7.08}
{"smiles": "CC(C)(C)NC(=O)[C@@H]1C[C@@H]2CCCC[C@@H]2CN1C[C@@H](O)[C@H](Cc1ccccc1)NC(=O)[C@H](CC(N)=O)NC(=O)c1ccc2ccccc2n1", "note": "[SAQUINAVIR]", "pEC50": 8.10}
{"tested_on": "Human immunodeficiency virus 2", "assay": "Antiviral activity against HIV2 CDC310319 isolate infected in human PBMC assessed as inhibition of virus production after 5 days by Lenti-RT activity assay", "assay_type": "functional, organism-based", "details": "Human immunodeficiency virus 2, 120 h", "method_in_brief": "as §2"}
{"smiles": "CC(C)CN(C[C@@H](O)[C@H](Cc1ccccc1)NC(=O)O[C@H]1CO[C@H]2OCC[C@H]21)S(=O)(=O)c1ccc(N)cc1", "note": "[DARUNAVIR]", "pEC50": 6.81}
{"smiles": "CC(C)(C)NC(=O)[C@@H]1C[C@@H]2CCCC[C@@H]2CN1C[C@@H](O)[C@H](Cc1ccccc1)NC(=O)[C@H](CC(N)=O)NC(=O)c1ccc2ccccc2n1", "note": "[SAQUINAVIR]", "pEC50": 7.17}
{"tested_on": "not listed separately", "assay": "Ratio of EC50 for HIV2 MS to EC50 for HIV1 NL4-3 infected in human MT4 cells", "assay_type": "functional", "details": "not given"}
{"smiles": "CC(C)(C)NC(=O)[C@@H]1C[C@@H]2CCCC[C@@H]2CN1C[C@@H](O)[C@H](Cc1ccccc1)NC(=O)[C@H](CC(N)=O)NC(=O)c1ccc2ccccc2n1", "note": "[SAQUINAVIR]", "Ratio EC50": 0.4}
{"tested_on": "not listed separately", "assay": "Ratio of EC50 for HIV2 CBL-23 infected in human PBMC to EC50 for HIV1 NL4-3 infected in human MT4 cells", "assay_type": "functional", "details": "not given"}
{"smiles": "CC(C)CN(C[C@@H](O)[C@H](Cc1ccccc1)NC(=O)O[C@H]1CO[C@H]2OCC[C@H]21)S(=O)(=O)c1ccc(N)cc1", "note": "[DARUNAVIR]", "Ratio EC50": 6.9}
{"smiles": "CC(C)(C)NC(=O)[C@@H]1C[C@@H]2CCCC[C@@H]2CN1C[C@@H](O)[C@H](Cc1ccccc1)NC(=O)[C@H](CC(N)=O)NC(=O)c1ccc2ccccc2n1", "note": "[SAQUINAVIR]", "Ratio EC50": 0.7}
{"tested_on": "not listed separately", "assay": "Ratio of EC50 for HIV2 CDC310319 infected in human PBMC to EC50 for HIV1 NL4-3 infected in human MT4 cells", "assay_type": "functional", "details": "not given"}
{"smiles": "CC(C)CN(C[C@@H](O)[C@H](Cc1ccccc1)NC(=O)O[C@H]1CO[C@H]2OCC[C@H]21)S(=O)(=O)c1ccc(N)cc1", "note": "[DARUNAVIR]", "Ratio EC50": 12.9}
{"smiles": "CC(C)(C)NC(=O)[C@@H]1C[C@@H]2CCCC[C@@H]2CN1C[C@@H](O)[C@H](Cc1ccccc1)NC(=O)[C@H](CC(N)=O)NC(=O)c1ccc2ccccc2n1", "note": "[SAQUINAVIR]", "Ratio EC50": 5.7}
{"tested_on": "Human immunodeficiency virus 2", "assay": "Antiviral activity against wild type HIV2 ROD infected in human CEM cells assessed as inhibition of virus production after 7 days by Lenti-RT activity assay", "assay_type": "functional, organism-based", "details": "Human immunodeficiency virus 2, ROD, CCRF-CEM, 168 h"}
{"smiles": "CC(C)CN(C[C@@H](O)[C@H](Cc1ccccc1)NC(=O)O[C@H]1CO[C@H]2OCC[C@H]21)S(=O)(=O)c1ccc(N)cc1", "note": "[DARUNAVIR]", "pEC50": 8.05}
{"smiles": "CC(C)(C)NC(=O)[C@@H]1C[C@@H]2CCCC[C@@H]2CN1C[C@@H](O)[C@H](Cc1ccccc1)NC(=O)[C@H](CC(N)=O)NC(=O)c1ccc2ccccc2n1", "note": "[SAQUINAVIR]", "pEC50": 8.44}
{"tested_on": "Human immunodeficiency virus 2", "assay": "Antiviral activity against HIV2 ROD with protease G17N mutation infected in human CEM cells assessed as inhibition of virus production after 7 days by Lenti-RT activity assay", "assay_type": "functional, organism-based", "details": "Human immunodeficiency virus 2, ROD, CCRF-CEM, 168 h", "method_in_brief": "(§3)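 Protease mutant clones of HIV-2ROD came from site-directed mutagenesis of pSL-3, with stocks made by 293T transfection. CEM174 cells were infected with 100 pg RT of virus for 2 h at 37°C, washed, and seeded at 2 × 10^5 cells/ml. PI was added as 1:4 serial dilutions, 1% DMSO final, and incubated 7 days. Supernatant RT was read, in triplicate. EC50 came from nonlinear regression, and fold-change is mutant EC50 divided by HIV-2ROD EC50.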"}
{"smiles": "CC(C)CN(C[C@@H](O)[C@H](Cc1ccccc1)NC(=O)O[C@H]1CO[C@H]2OCC[C@H]21)S(=O)(=O)c1ccc(N)cc1", "note": "[DARUNAVIR]", "pEC50": 8.22}
{"smiles": "CC(C)(C)NC(=O)[C@@H]1C[C@@H]2CCCC[C@@H]2CN1C[C@@H](O)[C@H](Cc1ccccc1)NC(=O)[C@H](CC(N)=O)NC(=O)c1ccc2ccccc2n1", "note": "[SAQUINAVIR]", "pEC50": 8.66}
{"tested_on": "Human immunodeficiency virus 2", "assay": "Antiviral activity against HIV2 ROD with protease V47A mutation infected in human CEM cells assessed as inhibition of virus production after 7 days by Lenti-RT activity assay", "assay_type": "functional, organism-based", "details": "Human immunodeficiency virus 2, ROD, CCRF-CEM, 168 h", "method_in_brief": "as §3"}
{"smiles": "CC(C)CN(C[C@@H](O)[C@H](Cc1ccccc1)NC(=O)O[C@H]1CO[C@H]2OCC[C@H]21)S(=O)(=O)c1ccc(N)cc1", "note": "[DARUNAVIR]", "pEC50": 8.00}
{"smiles": "CC(C)(C)NC(=O)[C@@H]1C[C@@H]2CCCC[C@@H]2CN1C[C@@H](O)[C@H](Cc1ccccc1)NC(=O)[C@H](CC(N)=O)NC(=O)c1ccc2ccccc2n1", "note": "[SAQUINAVIR]", "pEC50": 9.70}
{"tested_on": "Human immunodeficiency virus 2", "assay": "Antiviral activity against HIV2 ROD with protease G17N/V47A mutation infected in human CEM cells assessed as inhibition of virus production after 7 days by Lenti-RT activity assay", "assay_type": "functional, organism-based", "details": "Human immunodeficiency virus 2, ROD, CCRF-CEM, 168 h", "method_in_brief": "as §3"}
{"smiles": "CC(C)CN(C[C@@H](O)[C@H](Cc1ccccc1)NC(=O)O[C@H]1CO[C@H]2OCC[C@H]21)S(=O)(=O)c1ccc(N)cc1", "note": "[DARUNAVIR]", "pEC50": 8.10}
{"smiles": "CC(C)(C)NC(=O)[C@@H]1C[C@@H]2CCCC[C@@H]2CN1C[C@@H](O)[C@H](Cc1ccccc1)NC(=O)[C@H](CC(N)=O)NC(=O)c1ccc2ccccc2n1", "note": "[SAQUINAVIR]", "pEC50": 9.70}
{"tested_on": "Human immunodeficiency virus 2", "assay": "Ratio of EC50 for HIV2 ROD with protease G17N mutation to EC50 for wild type HIV2 ROD", "assay_type": "functional", "details": "not given", "method_in_brief": "as §3"}
{"smiles": "CC(C)CN(C[C@@H](O)[C@H](Cc1ccccc1)NC(=O)O[C@H]1CO[C@H]2OCC[C@H]21)S(=O)(=O)c1ccc(N)cc1", "note": "[DARUNAVIR]", "Ratio EC50": 0.7}
{"smiles": "CC(C)(C)NC(=O)[C@@H]1C[C@@H]2CCCC[C@@H]2CN1C[C@@H](O)[C@H](Cc1ccccc1)NC(=O)[C@H](CC(N)=O)NC(=O)c1ccc2ccccc2n1", "note": "[SAQUINAVIR]", "Ratio EC50": 0.6}
{"tested_on": "Human immunodeficiency virus 2", "assay": "Ratio of EC50 for HIV2 ROD with protease V47A mutation to EC50 for wild type HIV2 ROD", "assay_type": "functional", "details": "not given", "method_in_brief": "as §3"}
{"smiles": "CC(C)CN(C[C@@H](O)[C@H](Cc1ccccc1)NC(=O)O[C@H]1CO[C@H]2OCC[C@H]21)S(=O)(=O)c1ccc(N)cc1", "note": "[DARUNAVIR]", "Ratio EC50": 1.1}
{"smiles": "CC(C)(C)NC(=O)[C@@H]1C[C@@H]2CCCC[C@@H]2CN1C[C@@H](O)[C@H](Cc1ccccc1)NC(=O)[C@H](CC(N)=O)NC(=O)c1ccc2ccccc2n1", "note": "[SAQUINAVIR]", "Ratio EC50": 0.1}
{"tested_on": "Human immunodeficiency virus 2", "assay": "Ratio of EC50 for HIV2 ROD with protease G17N/V47A mutation to EC50 for wild type HIV2 ROD", "assay_type": "functional", "details": "not given", "method_in_brief": "as §3"}
{"smiles": "CC(C)CN(C[C@@H](O)[C@H](Cc1ccccc1)NC(=O)O[C@H]1CO[C@H]2OCC[C@H]21)S(=O)(=O)c1ccc(N)cc1", "note": "[DARUNAVIR]", "Ratio EC50": 0.9}
{"smiles": "CC(C)(C)NC(=O)[C@@H]1C[C@@H]2CCCC[C@@H]2CN1C[C@@H](O)[C@H](Cc1ccccc1)NC(=O)[C@H](CC(N)=O)NC(=O)c1ccc2ccccc2n1", "note": "[SAQUINAVIR]", "Ratio EC50": 0.1}
{"tested_on": "Human immunodeficiency virus 1", "assay": "Antiviral activity against HIV1 NL4-3 infected in human MT4 cells assessed as reduction in virus-induced cytopathic effect after 5 days by MTT assay", "assay_type": "functional, organism-based", "details": "Human immunodeficiency virus 1, NL4-3, MT4, 120 h", "method_in_brief": "as §1"}
{"smiles": "CC(C)CN(C[C@@H](O)[C@H](Cc1ccccc1)NC(=O)O[C@H]1CO[C@H]2OCC[C@H]21)S(=O)(=O)c1ccc(N)cc1", "note": "[DARUNAVIR]", "pEC50": 7.92}
{"smiles": "CC(C)(C)NC(=O)[C@@H]1C[C@@H]2CCCC[C@@H]2CN1C[C@@H](O)[C@H](Cc1ccccc1)NC(=O)[C@H](CC(N)=O)NC(=O)c1ccc2ccccc2n1", "note": "[SAQUINAVIR]", "pEC50": 7.92}
